The source made the active and inactive calls. The calls are words filed in the database; no cut-off is given here.
What was measured:
[1] = Antioxidant activity assessed as peroxyl radical scavenging activity at 10 uM by fluorescence quenching assay; type: functional
How it was run: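 Peroxyl radicals were assayed with a commercial ORAC kit, per the manufacturer's protocol, with compound at 10 µM. The read-out was quenching of indicator fluorescence (ex 480 nm, em 520 nm).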

[2] = Antioxidant activity assessed as hydroxyl radical scavenging activity at 0.2 to 10 uM; type: functional
How it was run: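 Hydroxyl radical scavenging was measured with a commercial HORAC kit, per the manufacturer's protocol, at compound concentrations of 0.2, 1 and 10 µM. Read-out was fluorescence (ex 485 nm, em 530 nm) of a reporter that is inversely proportional to surviving radical. Distilled water served as control.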

[3] = test system: HBMEC; test: Antiinflammatory activity in HBMEC cells assessed as inhibition of TGRL lipolysis-induced IL-8 gene expression by RT-PCR analysis relative to control; type: functional, cell-based; settings: Homo sapiens
How it was run: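 HBMEC (passage 6) were grown in serum-free or 10%-serum complete medium on attachment factor at 37°C in 5% CO2. Cells were pretreated 30 min with 200 µM compound, then exposed 3 h to TGRL (150 mg/dL) plus lipoprotein lipase (2 U/mL), preincubated together 30 min at 37°C. IL-8 mRNA was measured by SYBR Green qRT-PCR, normalized to GAPDH, comparative CT; N = 3.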

[4] = Antioxidant activity assessed as hydroxyl radical scavenging activity by electron paramagnetic resonance spectra analysis; type: functional; design: concentration or dose not given beside the values
How it was run: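 For EPR, 9 µl of ROS mixture was combined immediately with 1 µl of compound from a 2 mM stock. About 5 µl was loaded into a sealed quartz capillary for measurement.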

[5] = Antioxidant activity assessed as peroxyl radical scavenging activity by electron paramagnetic resonance spectra analysis; type: functional
[6] = test system: HBMEC; test: Antiinflammatory activity in HBMEC cells assessed as inhibition of TGRL lipolysis-induced COX-2 gene expression by RT-PCR analysis relative to control; type: functional, cell-based; settings: Homo sapiens
How it was run: (§1)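 Human brain microvascular endothelial cells (passage 6) grown at 37°C, 5% CO2; pre-treated 30 min with 200 µM compound, then 3 h with TGRL (150 mg/dL) plus lipoprotein lipase (2U/mL), pre-incubated together 30 min at 37°C. Total RNA reverse-transcribed; SYBR Green real-time PCR normalised to GAPDH, comparative CT method; N = 3.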

[7] = test system: HBMEC; test: Antiinflammatory activity in HBMEC cells assessed as inhibition of TGRL lipolysis-induced ATF3 gene expression by RT-PCR analysis relative to control; type: functional, cell-based; settings: Homo sapiens; how it was run: as §1

Structure (SMILES) | Activity [1] | Activity [2] | Activity [3] | Activity [4] | Activity [5] | fold change (FC) [6] | fold change (FC) [7]
CC1(C)CC(O)CC(C)(C)N1[O] | Active | Active | – | – | – | – | –
CC1(C)C=C(CNc2ccc3c(c2)Cc2cc(Br)ccc2-3)C(C)(C)N1[O] | Active | Active | inactive | 28% | 73% | – | –
CC1(C)C=C(CNc2ccc3c(c2)Cc2cc(Br)ccc2-3)CC(C)(C)N1[O] | Active | Active | Active | 26% | – | – | –
CN1C(C)(C)C=C(CNc2ccc3c(c2)Cc2cc(Br)ccc2-3)C1(C)C | Active | Active | inactive | 29% | 100% | – | –
CC1(C)C=C(CNc2ccc3c(c2)Cc2cc(Br)ccc2-3)CC(C)(C)N1O | Active | Active | Active | 61% | 80% | – | –
CN(CC1=CC(C)(C)N([O])C1(C)C)c1ccc2c(c1)Cc1cc(Br)ccc1-2 | Active | Active | – | 18% | – | 2.7 | 18.3
CN(CC1=CC(C)(C)NC1(C)C)c1ccc2c(c1)Cc1cc(Br)ccc1-2 | Active | Active | inactive | 18% | 100% | – | –
CC1(C)C(Br)=C(CNc2ccc3c(c2)Cc2cc(Br)ccc2-3)C(C)(C)N1[O] | Active | Active | inactive | 10% | – | – | –
CN(C)c1ccc2c(c1)Cc1cc(Br)ccc1-2 | Active | Active | – | – | – | – | –

From ChEMBL document CHEMBL1759856, “Synthesis and study of 2-amino-7-bromofluorenes modified with nitroxides and their precursors as dual anti-amyloid and antioxidant active compounds” (Eur J Med Chem, 2011)
